{
  "source": "paper PMC5499931",
  "about": "(OncoTargets and therapy, 2017)",
  "key": {"[1]": {"tested_on": "patients with advanced carcinoid syndrome refractory to octreotide LAR", "details": "pasireotide LAR 60 mg vs octreotide LAR 30 mg; cited from earlier work"}, "[2]": {"tested_on": "patients with advanced NETs", "assay": "MTD/dose-limiting toxicity", "assay_type": "in vivo, human", "details": "80 and 120 mg; first two treatment cycles", "method_in_brief": "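Dose escalation in cohorts of 3–6 patients, starting at 80 mg IM every 28 days. Later doses were chosen in 20 mg multiples by a two-parameter Bayesian logistic regression model with overdose control. Intra-patient escalation was not allowed; de-escalation was permitted. DLT window was the first two 28-day cycles. Evaluable patients had two injections with sufficient safety evaluation, or a DLT. MTD was defined as the highest dose with expected DLT in ≤33%.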"}, "[3]": {"tested_on": "patients with advanced NETs", "assay": "AEs regardless of study drug relationship", "assay_type": "in vivo, human", "method_in_brief": "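Open-label, multicentre phase I in adults with advanced, well- or moderately differentiated NETs progressing within the prior 12 months; HbA1c >7.0% excluded. Test compound given as long-acting IM injection every 28 days. Safety set was everyone receiving at least one dose, grouped by first dose received. AEs coded by MedDRA 18.0; laboratory abnormalities graded by CTCAE 3.0.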"}, "[4]": {"tested_on": "patients with advanced NETs", "assay": "Bradycardia", "assay_type": "in vivo, human", "details": "for Odds ratio [95% CI] of bradycardia (HR <40 bpm) for a 1.5-fold increase in pasireotide concentration: logistic regression, not statistically significant", "method_in_brief": "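HR recorded by 24-hour Holter on Cycle 1 Day 1 and Cycle 2 Day 1 in all patients. Bradycardia, defined as minimum HR <40 bpm, was analysed by pooling vital signs, 12-lead ECG and Holter data. Post hoc review covered dose-escalation cohorts plus the 120 mg expansion cohort. Dosing was IM every 28 days.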"}, "[5]": {"assay": "Pasireotide plasma concentrations", "assay_type": "in vivo", "details": "human, im"}},
  "note": "Entries after “also recorded” stand apart in the source; their conditions may differ. *1 amine or outer side, *2 acyl side, *3 side chain or, on linkers, in order; H or OH if unused. Where a SMILES comes first, the peptide text is derived from it. Side-chain parts run from the residue outwards. [ ]: non-standard residue; d: D form. The star is where a group is joined. Ethylenediamine = C(CN[*:2])N[*:1]; Hyp = O=C(O)[C@@H]1C[C@@H](O)CN1; Phg = N[C@H](C(=O)O)c1ccccc1; CO = O=C([*:1])[*:2]; Bn = c1ccc(C*)cc1",
  "data": [
    {"molecule": "octreotide [octreotide LAR]", "values": [
      {"measurement": "Tumor control rate at month 6", "setting": "[1]", "result": 46.2, "unit": "%"}
    ]},
    {"molecule": "NCCCC[C@@H]1NC(=O)[C@@H](Cc2c[nH]c3ccccc23)NC(=O)[C@H](c2ccccc2)NC(=O)[C@@H]2C[C@@H](OC(=O)NCCN)CN2C(=O)[C@H](Cc2ccccc2)NC(=O)[C@H](Cc2ccc(OCc3ccccc3)cc2)NC1=O", "note": "[Pasireotide LAR, pasireotide] (cyclo([Hyp]([CO-Ethylenediamine])[Phg][dW]KY(Bn)F))", "values": [
      {"measurement": "Protocol-defined dose-limiting toxicities (DLTs)", "setting": "[2]", "result": "No protocol-defined dose-limiting toxicities; also recorded: no protocol-defined DLTs"},
      {"measurement": "AEs of any grade, patients", "setting": "[3]; 80 mg", "result": 92, "unit": "%"},
      {"measurement": "AEs, Total", "setting": "[3]; 80 mg i.m./28 days (n=13), Grade 3/4", "result": "9 (69.2) n (%)"},
      {"measurement": "AEs, Total", "setting": "[3]; 80 mg i.m./28 days (n=13), all grade", "result": "12 (92.3) n (%)"},
      {"measurement": "AEs of any grade, patients", "setting": "[3]; 120 mg", "result": 100, "unit": "%"},
      {"measurement": "AEs, Total", "setting": "[3]; 120 mg i.m./28 days (n=16), Grade 3/4", "result": "11 (68.8) n (%)"},
      {"measurement": "AEs, Total", "setting": "[3]; 120 mg i.m./28 days (n=16), all grade", "result": "16 (100) n (%)"},
      {"measurement": "AEs, Total", "setting": "[3]; all patients, 80 or 120 mg (N=29), Grade 3/4", "result": "20 (69.0) n (%)"},
      {"measurement": "AEs, Total", "setting": "[3]; all patients, 80 or 120 mg (N=29), all grade", "result": "28 (96.6) n (%)"},
      {"measurement": "Incidence of bradycardia (HR <40 bpm)", "setting": "[4]; 120 mg (5/16), Holter assessment, post hoc", "result": 31, "unit": "%"},
      {"measurement": "Odds ratio [95% CI] of bradycardia (HR <40 bpm) for a 1.5-fold increase in pasireotide concentration", "setting": "[4]; day time (6 am through 10 pm)", "result": "1.67 [0.38–7.34]"},
      {"measurement": "Odds ratio [95% CI] of bradycardia (HR <40 bpm) for a 1.5-fold increase in pasireotide concentration", "setting": "[4]; night time (10 pm through 6 am)", "result": "2.02 [0.49–8.29]"},
      {"measurement": "Cmax", "setting": "[5]; 80 mg", "result": "13.7 ± 11.5", "unit": "ng/mL"},
      {"measurement": "Cmax", "setting": "[5]; 120 mg", "result": "23.2 ± 31.4", "unit": "ng/mL"}
    ]}
  ]
}
